{"data": "Measurements collected from several papers", "cell line": "MV4-11", "effect on": "cell growth or viability", "note": "Each line is one published result; the experiments were not run side by side."}
{"Compound": "CN1CCN(C(=O)[C@H](CCCN[C@@H]2C[C@H]2c2ccc(F)cc2)NC(=O)c2ccc(-n3ccnn3)cc2)CC1", "test": "resazurin", "setting": "96 h", "endpoint": "EC50", "value": "4.2 nM"}
{"Compound": "CC(C)Nc1ccnc(Nc2ccc(C(N)=O)cc2)n1", "test": "ATP luminescence", "setting": "72 h", "endpoint": "EC50", "value": "2530 nM"}
{"Compound": "Cc1ccc(NC(=O)NCc2ccc3c(c2)CN(C2CCC(=O)NC2=O)C3=O)cc1Cl (stereo not drawn)", "test": "ATP luminescence", "endpoint": "EC50", "value": "0.026 nM"}
{"Compound": "Nc1ncc(-c2cnn(C3CCNCC3)c2)cc1-c1nnc(CC2CC2)o1", "test": "trypan blue", "setting": "72 h", "endpoint": "IC50", "value": "157 nM"}
{"Compound": "c1cc(Nc2nccc(NC3CCCCC3)n2)cc(-c2ncco2)c1", "test": "ATP luminescence", "setting": "72 h", "endpoint": "EC50", "value": "511 nM"}
{"Compound": "COc1cc(Nc2nccc(-c3cnn4nc(OC)ccc34)n2)cc(C(F)(F)F)c1", "test": "ATP luminescence", "endpoint": "IC50", "value": "48 nM"}
{"Compound": "C#CCN(C)Cc1ccccc1", "test": "resazurin", "setting": "96 h", "endpoint": "EC50", "value": "> 2000 nM"}
{"Compound": "CC[C@@H](C)[C@H](N)C(=O)N1Cc2ccccc2C1", "test": "ATP luminescence", "setting": "24 h", "endpoint": "IC50", "value": "1150 nM"}
{"Compound": "CCNc1ccnc(Nc2cccc(-c3cccnc3)c2)n1", "test": "ATP luminescence", "setting": "72 h", "endpoint": "EC50", "value": "35 nM"}
{"Compound": "Cc1cc2c(cc1N1C(=O)c3cccc4c(CCCO)ccc(c34)C1=O)n(C)c(=O)n2C (racemic)", "test": "resazurin", "endpoint": "GI50", "value": "2630 nM"}
{"Compound": "COC(=O)[C@H](C)Nc1ccnc(Nc2cccc(-c3cccnc3)c2)n1", "test": "ATP luminescence", "setting": "72 h", "endpoint": "EC50", "value": "> 8000 nM"}
{"Compound": "O=C(O)c1ccc(CN2CCC(CN[C@@H]3C[C@H]3c3ccccc3)CC2)cc1", "test": "resazurin", "setting": "96 h", "endpoint": "EC50", "value": "39.6 nM"}
{"Compound": "COc1cc2nccc(Oc3ccc(NC(=O)C4(C(=O)Nc5ccc(F)cc5)CC4)cc3)c2cc1OC", "test": "trypan blue", "setting": "72 h", "endpoint": "IC50", "value": "12 nM"}
{"Compound": "CC(C)[C@H](N)C(=O)N1CCC[C@H]1B(O)O", "test": "ATP luminescence", "setting": "48 h", "endpoint": "IC50", "value": "78 nM"}
{"Compound": "O=C(NC1CCC1)c1ccc2nc(-c3cccc(NS(=O)(=O)NCCN4CCCCC4)c3)cn2c1", "test": "ATP luminescence", "setting": "72 h", "endpoint": "IC50", "value": "4200 nM"}
